# TDP2 inh = blocks human TDP2 phosphodiesterase activity. inhibition, % at 12.8 µM. recombinant TDP2, T5PNP hydrolysis, p-nitrophenol absorbance 415 nm. 370,000 compounds, 0.34% hits. AID 720702. O95551;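 active means inhibition above the mean of all tested compounds plus 3 SD, set per campaign, cut at about 25% in these data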;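 further: 0% = DMSO with enzyme and 100% = buffer with substrate but no TDP2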
#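 Test system: Human TDP2 enzyme | Reagent: 5 mM T5PNP | Compound dosing: 12.8 µM single point, 1% DMSO | Incubation: Enzyme reaction with compound for 2 h at 37 °C | Technique: p-Nitrophenol epi absorbance | Read-out: % inhibition relative to enzyme-containing and enzyme-free wells | Benchmarks: High control without enzyme, low control DMSO plus TDP2 | Replicates: Singlicate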
# GSTO1 inh = counter-screen for RBBP9 inhibitors: inhibitors of human GSTO1; 300,000 compounds, 1.1% hits; recombinant GSTO1, activity-based probe fluorescence polarization; inhibition, % at 5.96 µM;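 active means inhibition above the campaign mean inhibition plus 3 SD, cut at about 35% in these data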;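 further: 0% = GSTO1-1 with DMSO and 100% = wells lacking GSTO1-1 enzyme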
# CTSL1 counter = cathepsin L1 inhibition, PFM18AAP counter-screen | AID 1906 | recombinant F. hepatica cathepsin L1, Z-Leu-Arg-MCA fluorescence | 300,000 compounds, 0.49% hits | inhibition, % at 5.96 µM;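 active means inhibition above the mean of all tested compounds plus 3 SD, set per screening campaign, cut at about 17% in these data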;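 further: 0% = plate median of test compound wells and 100% = 1 µM Z-Phe-Ala-diazomethylketone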
# HKDC1 inhibitor = HKDC1 (human) hexokinase inhibition | inhibition, % at 20 µM | 340,000 compounds, 0.16% hits | recombinant HKDC1, G6PDH/diaphorase resazurin coupled fluorescence | Q2TB90;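 active means inhibition above about 35% when tested at 20 µM, limit read from the data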;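 further: plate controls were DMSO wells with enzyme for no effect and DMSO wells lacking enzyme for full effect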
#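 Assay system: recombinant HKDC1 hexokinase; detection: coupled resazurin fluorescence, excitation 525 nm, emission 613 nm; benchmarks: DMSO-plus-enzyme-mix negative control, buffer-substituted positive control; compound dosing: single 20 µM dose; schedule: 90 min at room temperature in dark; also added: glucose plus 1 mM ATP as hexokinase substrates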
# PAD4 FP inh = inhibitors of human PAD4; recombinant PAD4, RCA probe fluorescence polarization; inhibition, % at 6.36 µM; 330,000 compounds, 0.41% hits; AID 485272;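 active means percent inhibition above a cutoff equal to the mean of all tested compounds plus 3 SD, cut at about 15% in these data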;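 further: 0% = PAD4 with RCA probe and DMSO and 100% = probe without PAD4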
# UCH37 DUB inh = blocks the human deubiquitinase UCH37; Q9Y5K5; purified proteasome/UCH37, Ub-AMC cleavage fluorescence; inhibition, % (test concentration not listed); 330,000 compounds, 0.33% hits;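 active means mean inhibition over replicate wells above about 20%, limit read from the data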;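 further: 0% = compound-free wells with enzyme and 100% = wells lacking proteasome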
#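 Signal – fluorescence, ex 355 nm, em 460 nm · System – Proteasome-bound UCH37 · Input – 0.15 nM proteasome as dispensed · Timing – 30 min preincubation with enzyme, 25 min cleavage at room temperature · Read-out basis – percent inhibition of cleavage signal versus uninhibited and no-proteasome wells · Medium – Tris-HCl pH 7.4 with ATP-MgCl2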
# TDP2 confirm = confirmation of human TDP2 inhibitors | shares compounds with TDP2 inh | recombinant human TDP2, absorbance read-out | inhibition, % at 12.8 µM | 1,100 compounds, 22% hits | AID 743263; in the data active means inhibition above about 25%;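 further: 0% = vehicle with enzyme and 100% = no enzyme buffer only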
# Active calls of the source: *; / = not tested or not shown. An excerpt weighted towards active compounds, which were near 1.6% of everything screened.
SMILES,TDP2 inh,GSTO1 inh,CTSL1 counter,HKDC1 inhibitor,PAD4 FP inh,UCH37 DUB inh,TDP2 confirm
CN(C)c1ccc(C=NNC(=O)c2cc(=O)[nH]c3ccccc23)cc1,/,/,/,/,/,13,/
Cc1c(N=Nc2ccc(O)cc2)c(=O)n(-c2ccccc2)n1C,-11,-3,2,-3,-4,3,/
O=C(CCC(=O)NC1CCCCC1)NCc1ccc(F)cc1,48*,9,-3,-4,1,5,-1
COc1ccc2c(c1)Cc1sc(NC(C)=O)nc1-2,49*,1,3,4,-14,7,29*
Cc1cccc(C(=O)Nc2cccc(NC(=O)c3ccccc3)c2)c1,-14,-5,0,3,-4,1,/
COc1ccccc1C=NN1C(=O)c2cccc3cccc(c23)C1=O,/,/,/,/,/,4,/
Oc1ccc(Cl)cc1CNc1cccc2cccnc12,32*,35*,0,14,-2,8,5
O=C1CCCC2=C1Sc1ccc(Cl)cc1N2,-3,6,7,0,-1,2,/
CC1(C)c2cc(O)ccc2OC1N1CCOCC1 (centres undefined),25*,4,-3,1,-4,2,12
Cc1cc(NC(=O)CN(C)CCOc2ccccc2)ccc1Br,3,-1,-2,6,1,1,/
CC(=NNC(=O)c1cc(C(C)C)[nH]n1)c1ccncc1,/,/,/,/,/,0,/
O=C(Nc1c(-c2ccccc2)[nH][nH]c1=O)c1ccc(Br)cc1,33*,/,/,/,/,/,16
CC(=O)Nc1ccc(C2=NN(C)C(=NCc3ccccc3)SC2)cc1,29*,-1,9,1,2,9,5
O=C1c2ccccc2C(=O)c2c1cccc2N(CCO)CCO,19,1,0,8,-1,/,/
CC(=O)Nc1ccc(C(=O)OCc2ccccc2Br)cc1,-4,3,3,-3,-1,2,/
O=C(C1=C(O)C(=O)N(CC2CCCO2)C1c1cccc(O)c1)c1ccco1 (centres undefined),27*,1,4,-4,-5,9,10
NC(=NOC(=O)CCCc1ccccc1)c1ccc([N+](=O)[O-])cc1,/,/,/,/,/,3,/
CC1=NOC(=O)/C1=C/c1ccc(-c2ccc(Cl)cc2)o1,/,32,-1,/,-3,7,/
COc1cc2c(=O)n(CCC(=O)NCC3CCCO3)c(=O)n(CC(=O)Nc3ccc(F)cc3)c2cc1OC (centres undefined),24*,5,1,-1,-2,-13,-7
Cc1cccc(S(=O)(=O)c2c(N)n(N=Cc3ccccc3)c3nc4ccccc4nc23)c1,/,/,/,/,/,-151,/
C=CCn1c(=S)[nH]c2sccc2c1=O,60*,7,3,-5,1,3,2
COc1ccc(C(C)=NN=C(C)c2ccc(OC)cc2OC)c(OC)c1,/,/,/,/,/,-1,/
O=C(CSc1nc2ccccc2o1)Nc1nncs1,-6,24,3,0,-5,1,/
Cc1cc(Cl)c(OCCOCCN2CCN(C)CC2)c(Br)c1,34*,6,5,-4,1,1,9
CCN1CCN(c2sc(S(=O)(=O)CC)nc2S(=O)(=O)c2ccc(C)cc2)CC1,-2,/,/,/,/,/,/
SMILES,TDP2 inh,GSTO1 inh,CTSL1 counter,HKDC1 inhibitor,PAD4 FP inh,UCH37 DUB inh,TDP2 confirm
O=C(CN1CCCCC1)Nc1c2c(nc3ccccc13)N(c1ccccc1)CC2,45*,0,-1,20,1,-125,9
COC(=O)C/C=C/[C@@H](C)[C@@H](C=NOC[C@@H](C)[C@H](OCc1ccccc1)C(C)C)NS(=O)(=O)c1ccc(C)cc1,/,/,/,/,/,2,/
CNC(=O)C(=O)Nc1c(O)c2ccccc2[nH]c1=O,27*,3,1,-5,0,1,-3
CC(C)(C)c1ccc(C=NNC(=O)CN2CCS(=O)(=O)CC2)cc1,/,/,/,/,/,4,/
CCOc1c(OC(C)=O)ccc(/C=C/c2ccc3cccc(OC(C)=O)c3n2)c1[N+](=O)[O-],/,6,-19,1,4,2,/
Cc1ccc(-c2n[nH]c(=S)n2N=Cc2ccncc2)cc1,/,/,/,/,/,5,/
Cc1ccc(Nc2nc(N)nc(CN3CCCCCC3)n2)c(C)c1,38*,8,-2,-7,-1,1,-3
COC(=O)C1=C(C(C)=O)C(c2ccc(C(=O)OC)cc2)n2nnnc2N1 (centres undefined),34*,8,9,-5,0,9,4
O=C(NCC1CCCO1)c1cccnc1Nc1ccccc1F (centres undefined),40*,-2,-2,-8,1,5,6
COc1ccc2c(c1)Cc1sc(NC(=O)c3ccco3)nc1-2,64*,15,2,4,-7,-1,10
COc1cc(C=NNS(=O)(=O)c2ccccc2)cc(OC)c1OC,/,/,/,/,/,1,/
O=C(CCc1nc(-c2ccc(Cl)cc2)no1)OCc1ccc(Br)cc1,40*,-3,-1,1,2,3,4
COC(=O)C[C@@H]1CC[C@H](NC(=O)Cc2ccccn2)[C@@H](CO)O1,28*,/,/,/,/,/,-1
CC(C)Cn1c(N)c(C=NNC(=O)c2ccc(Cl)cc2)c(=O)n(C)c1=O,/,/,/,/,/,-293,/
CC(NC(=O)CC(c1ccccc1)c1cc(Cl)ccc1O)c1ccccc1 (centres undefined),-4,0,-1,1,-5,/,/
Cc1ccc(C)c(CN2CCSCC2)c1,26*,-1,-1,-7,-9,6,4
CC(=O)Nc1ccc(/C=C2\CCc3ccccc3C2=O)cc1,26*,-11,3,12,-2,1,-9
O=C(COC(=O)CNC(=O)C1CCCCC1)Nc1ccccc1,4,/,/,8,1,3,/
O=S(=O)(Nc1cc(Sc2cccc3cccnc23)c(O)c2ccccc12)c1ccccc1,33*,/,/,/,/,/,7
Cc1ccc(S(=O)(=O)c2c[nH]c3cc4c(cc3c2=O)OCO4)cc1,26*,11,2,/,-1,-6,-8
Cc1ccc(S(=O)(=O)N(CC(=O)N2CCCCCC2)c2ccccc2)cc1,-2,-3,0,-8,-2,1,/
Fc1ccc(F)c(C2=NNC(=Nc3ccccc3F)SC2)c1,5,7,0,-143,0,0,/
Cc1[nH]nc2c1C(c1ccc(F)cc1)C(C#N)=C(N)O2 (centres undefined),7,-1,-1,-2,2,3,/
CC(=O)C1=C(c2ccccc2)OC(N)=C(C#N)C1c1ccccc1C (centres undefined),8,0,-27,-2,-1,1,/
C#CCOCCOCCOCCNc1nc(N2CCN(C(=O)[C@H]([C@@H](C)CC)n3cc([C@@H](N)CC(C)C)nn3)CC2)nc(N2CCN(C(=O)[C@H](CCCCN)n3cc([C@@H](N)CC(C)C)nn3)CC2)n1,/,6,10,3,5,0,/

# From PubChem
